ChEMBL document CHEMBL3751694, “1-Piperazinylphthalazines as potential VEGFR-2 inhibitors and anticancer agents: Synthesis and in vitro biological evaluation” (Eur J Med Chem, 2016)

Assays:
Type in all cases: functional
[1] = system: NCI-H460; assay: Growth inhibition of human NCI-H460 cells at 10 uM after 48 hrs by SRB method; conditions: NCI-H460, 48 h, read-out: GI
Method in brief: (§1)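 NCI 56-line primary screen at a single 10^-5 M concentration. Cells grown in RPMI 1640 with 5% FBS and 2 mM L-glutamine, plated at 5000–40,000 cells/well, then preincubated for 24 h. Exposure was 48 h at 37 °C and 5% CO2. Adherent cells were fixed with cold TCA at 10% final, suspension cells at 16%. Staining used 0.4% SRB, read at 515 nm. Results are % growth inhibition relative to control.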

[2] = system: CCRF-CEM; assay: Growth inhibition of human CCRF-CEM cells at 10 uM after 48 hrs by SRB method; conditions: read-out: GI; method in brief: as §1
[3] = system: M14; assay: Growth inhibition of human M14 cells at 10 uM after 48 hrs by SRB method; conditions: M14, 48 h, read-out: GI; method in brief: as §1
[4] = system: SR; assay: Growth inhibition of human SR cells at 10 uM after 48 hrs by SRB method; conditions: read-out: GI; method in brief: as §1
[5] = Growth inhibition of human UACC257 cells at 10 uM after 48 hrs by SRB method; conditions: UACC-257, 48 h, read-out: GI
Method in brief: (§2)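 NCI 56-line screen, single-dose primary assay at 10^-5 M. Cells grown in RPMI 1640 with 5% FBS and 2 mM L-glutamine, plated at 5000–40,000 cells/well and held 24 h at 37 °C, 5% CO2 before drug addition. Compound was given from DMSO stock, exposure 48 h, then TCA fixation and SRB staining with absorbance at 515 nm. % growth is taken relative to time-zero and untreated controls.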

[6] = Growth inhibition of human OVCAR8 cells at 10 uM after 48 hrs by SRB method; conditions: OVCAR-8, 48 h, read-out: GI; method in brief: as §1
[7] = Growth inhibition of human BT549 cells at 10 uM after 48 hrs by SRB method; conditions: BT-549, 48 h, read-out: GI; method in brief: as §1
[8] = system: A549; assay: Growth inhibition of human A549 cells at 10 uM after 48 hrs by SRB method; conditions: A549, 48 h, read-out: GI; method in brief: as §1
[9] = Growth inhibition of human UO31 cells at 10 uM after 48 hrs by SRB method; conditions: UO-31, 48 h, read-out: GI; method in brief: as §2
[10] = system: MCF7; assay: Growth inhibition of human MCF7 cells at 10 uM after 48 hrs by SRB method; conditions: MCF7, 48 h, read-out: GI; method in brief: as §1
[11] = Growth inhibition of human HCT116 cells at 10 uM after 48 hrs by SRB method; conditions: HCT-116, 48 h, read-out: GI; method in brief: as §1
[12] = Growth inhibition of human UACC62 cells at 10 uM after 48 hrs by SRB method; conditions: UACC-62, 48 h, read-out: GI; method in brief: as §2
[13] = Growth inhibition of human TK10 cells at 10 uM after 48 hrs by SRB method; conditions: TK-10, 48 h, read-out: GI; method in brief: as §2
[14] = system: NCI-H226; assay: Growth inhibition of human NCI-H226 cells at 10 uM after 48 hrs by SRB method; conditions: NCI-H226, 48 h, read-out: GI; method in brief: as §1
[15] = Growth inhibition of human […] cells at 10 uM after 48 hrs by SRB method; conditions: read-out: GI; method in brief: as §1
[16] = system: MDA-MB-468; assay: Growth inhibition of human MDA-MB-468 cells at 10 uM after 48 hrs by SRB method; conditions: MDA-MB-468, 48 h, read-out: GI; method in brief: as §1
[17] = system: ACHN; assay: Growth inhibition of human ACHN cells at 10 uM after 48 hrs by SRB method; conditions: read-out: GI; method in brief: as §1
[18] = system: SK-MEL-5; assay: Growth inhibition of human SK-MEL-5 cells at 10 uM after 48 hrs by SRB method; conditions: SK-MEL-5, 48 h, read-out: GI; method in brief: as §1
[19] = system: K562; assay: Growth inhibition of human K562 cells at 10 uM after 48 hrs by SRB method; conditions: K562, 48 h, read-out: GI; method in brief: as §1
[20] = Growth inhibition of human HL-60(TB) cells at 10 uM after 48 hrs by SRB method; conditions: HL-60, 48 h, read-out: GI
Method in brief: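 NCI single-dose primary screen at 10^-5 M, 48 h exposure. Cells grown in RPMI 1640 with 5% FBS and 2 mM L-glutamine. Suspension cells fixed in situ with TCA (final 16%), stained with SRB, absorbance read at 515 nm. Percent growth inhibition calculated against time-zero and untreated control plates.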

[21] = system: SK-MEL-2; assay: Growth inhibition of human SK-MEL-2 cells at 10 uM after 48 hrs by SRB method; conditions: SK-MEL-2, 48 h, read-out: GI; method in brief: as §1
[22] = Growth inhibition of human HOP92 cells at 10 uM after 48 hrs by SRB method; conditions: HOP-92, 48 h, read-out: GI; method in brief: as §1
[23] = system: NCI-H522; assay: Growth inhibition of human NCI-H522 cells at 10 uM after 48 hrs by SRB method; conditions: NCI-H522, 48 h, read-out: GI; method in brief: as §1
[24] = Growth inhibition of human PC3 cells at 10 uM after 48 hrs by SRB method; conditions: PC-3, 48 h, read-out: GI; method in brief: as §1
[25] = system: A498; assay: Growth inhibition of human A498 cells at 10 uM after 48 hrs by SRB method; conditions: A498, 48 h, read-out: GI; method in brief: as §1
[26] = system: MDA-MB-231; assay: Growth inhibition of human MDA-MB-231 cells at 10 uM after 48 hrs by SRB method; conditions: MDA-MB-231, 48 h, read-out: GI; method in brief: as §1
[27] = system: SN12C; assay: Growth inhibition of human SN12C cells at 10 uM after 48 hrs by SRB method; conditions: read-out: GI; method in brief: as §1
[28] = Growth inhibition of human HCT15 cells at 10 uM after 48 hrs by SRB method; conditions: HCT-15, 48 h, read-out: GI; method in brief: as §1
[29] = Growth inhibition of human COLO205 cells at 10 uM after 48 hrs by SRB method; conditions: COLO 205, 48 h, read-out: GI; method in brief: as §1
[30] = system: NCI/ADR-RES; assay: Growth inhibition of human NCI/ADR-RES cells at 10 uM after 48 hrs by SRB method; conditions: read-out: GI; method in brief: as §1
[31] = system: T47D; assay: Growth inhibition of human T47D cells at 10 uM after 48 hrs by SRB method; conditions: read-out: GI; method in brief: as §2
[32] = Growth inhibition of human MOLT4 cells at 10 uM after 48 hrs by SRB method; conditions: MOLT-4, 48 h, read-out: GI; method in brief: as §1
[33] = system: HT-29; assay: Growth inhibition of human HT-29 cells at 10 uM after 48 hrs by SRB method; conditions: HT-29, 48 h, read-out: GI; method in brief: as §1
[34] = Growth inhibition of human SF268 cells at 10 uM after 48 hrs by SRB method; conditions: SF-268, 48 h, read-out: GI; method in brief: as §1
[35] = system: KM12; assay: Growth inhibition of human KM12 cells at 10 uM after 48 hrs by SRB method; conditions: KM12, 48 h, read-out: GI; method in brief: as §1
[36] = Growth inhibition of human Caki1 cells at 10 uM after 48 hrs by SRB method; conditions: CAKI-1, 48 h, read-out: GI; method in brief: as §1
[37] = system: 786-0; assay: Growth inhibition of human 786-0 cells at 10 uM after 48 hrs by SRB method; conditions: 786-0, 48 h, read-out: GI; method in brief: as §1
[38] = Growth inhibition of human OVCAR4 cells at 10 uM after 48 hrs by SRB method; conditions: OVCAR-4, 48 h, read-out: GI; method in brief: as §1
[39] = system: MDA-MB-435; assay: Growth inhibition of human MDA-MB-435 cells at 10 uM after 48 hrs by SRB method; conditions: MDA-MB-435, 48 h, read-out: GI; method in brief: as §1
[40] = Growth inhibition of human OVCAR3 cells at 10 uM after 48 hrs by SRB method; conditions: OVCAR-3, 48 h, read-out: GI; method in brief: as §1
[41] = Growth inhibition of human SF295 cells at 10 uM after 48 hrs by SRB method; conditions: SF-295, 48 h, read-out: GI; method in brief: as §1

Structure (SMILES)	inhibition of growth at 10 µM [2] [%]	inhibition of growth at 10 µM [4] [%]	inhibition of growth at 10 µM [6] [%]	inhibition of growth at 10 µM [8] [%]	inhibition of growth at 10 µM [9] [%]	inhibition of growth at 10 µM [12] [%]	inhibition of growth at 10 µM [13] [%]	inhibition of growth at 10 µM [15] [%]	inhibition of growth at 10 µM [16] [%]	inhibition of growth at 10 µM [18] [%]	inhibition of growth at 10 µM [19] [%]	inhibition of growth at 10 µM [20] [%]	inhibition of growth at 10 µM [22] [%]	inhibition of growth at 10 µM [23] [%]	inhibition of growth at 10 µM [24] [%]	inhibition of growth at 10 µM [25] [%]	inhibition of growth at 10 µM [29] [%]	inhibition of growth at 10 µM [31] [%]	inhibition of growth at 10 µM [32] [%]	inhibition of growth at 10 µM [33] [%]	other results
O=C(CN1CCN(c2nnc(-c3ccccc3)c3ccccc23)CC1)Nc1nc(-c2ccccc2)cs1	53	57	44	48	90	44	30	56	59	77	50	50	47	58	62	54	54	85	70	34	inhibition of growth at 10 µM [1]: 45%; inhibition of growth at 10 µM [3]: 44%; inhibition of growth at 10 µM [5]: 48%; inhibition of growth at 10 µM [7]: 40%; inhibition of growth at 10 µM [10]: 53%; inhibition of growth at 10 µM [11]: 38%; inhibition of growth at 10 µM [14]: 38%; inhibition of growth at 10 µM [17]: 31%; inhibition of growth at 10 µM [21]: 40%; inhibition of growth at 10 µM [26]: 38%; inhibition of growth at 10 µM [27]: 32%; inhibition of growth at 10 µM [28]: 51%; inhibition of growth at 10 µM [30]: 45%
CCOC(=O)c1sc(NC(=O)CN2CCN(c3nnc(-c4ccccc4)c4ccccc34)CC2)nc1C	34	64	33	33	46	34	36	53	49	33	34	43	38	64	57	37	34	68	59	50	inhibition of growth at 10 µM [34]: 32%; inhibition of growth at 10 µM [3]: 32%; inhibition of growth at 10 µM [7]: 33%; inhibition of growth at 10 µM [35]: 30%; inhibition of growth at 10 µM [36]: 35%; inhibition of growth at 10 µM [26]: 49%; inhibition of growth at 10 µM [28]: 44%; inhibition of growth at 10 µM [37]: 31%
O=C(CN1CCN(c2nnc(-c3ccccc3)c3ccccc23)CC1)Nc1nc(-c2ccc(Cl)cc2)cs1	38	53	37	45	50	36	41	58	66	56	60	45	31	47	56	52	32	65	64	32	inhibition of growth at 10 µM [34]: 32%; inhibition of growth at 10 µM [5]: 45%; inhibition of growth at 10 µM [38]: 30%; inhibition of growth at 10 µM [10]: 44%; inhibition of growth at 10 µM [11]: 38%; inhibition of growth at 10 µM [14]: 31%; inhibition of growth at 10 µM [21]: 31%; inhibition of growth at 10 µM [39]: 31%; inhibition of growth at 10 µM [36]: 41%; inhibition of growth at 10 µM [40]: 31%; inhibition of growth at 10 µM [41]: 38%; inhibition of growth at 10 µM [27]: 30%; inhibition of growth at 10 µM [30]: 39%; inhibition of growth at 10 µM [37]: 30%
